Measurements published in PMC7323501 (Inorganic chemistry, 2019).
Where two headings read alike, the source gives them in different places.

What was measured:
[1] = cited from earlier work
[2] = CCA assay: copper/ascorbate redox cycling, hydroxyl radical production; conditions: 1 equiv (10 μM) vs copper(II) 10 μM, ascorbate 300 μM, CCA 100 μM, pH 7.4
Procedure, shortened: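 Cu(II)/ascorbate hydroxyl-radical model in PBS (pH 7.4) with Desferal (1 μM); CuSO4 in water. Addition order is buffer, CCA (100 μM), Desferal, test compound (0.5 equiv = 5 μM or 1 equiv = 10 μM), Cu(II) (10 μM), then ascorbate (300 μM). The read-out is 7-hydroxy-CCA fluorescence (λex 395 nm, λem 450 nm). Triplicate.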

[3] = previously shown; cited from earlier work
[4] = DPPH radical scavenging assay; conditions: 1–1500 μM, MeOH, 30 min, n = 3
Procedure, shortened: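 Test compound stocks (5 mM, MeOH) were diluted and mixed 1:1 with DPPH stock (150 μM in MeOH), giving final compound 1–1500 μM. Plates were incubated 30 min in the dark at room temperature and read at 516 nm. BHT served as reference antioxidant, and DPPH plus MeOH as the control. Each concentration was run in triplicate, with results normalised to control as % DPPH quenched.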

[5] = tested on: Nrf2; test: Nrf2 expression by Western blot in HT-22 cells; format: cell-based, mouse; conditions: HT-22, 1 μM, 24 h
[6] = ABTS radical reactivity
[7] = tested on: HT-22 cells; test: Cytoprotection against H2O2 in HT-22 cells, WST-8 assay; format: cell-based, mouse; conditions: then 600 μM H2O2 4 h
Procedure, shortened: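 HT-22 cells were pretreated with or without test compound (0.1–100 μM) for 24 h, then exposed to 600 μM H2O2 for 4 h. Viability was read by WST-8 reduction (2 h incubation, A450). Values are mean ± SD, n = 6, and significance was tested against the H2O2-only group.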

[8] = tested on: Nrf2 pathway; conditions: human blood–brain barrier CMEC/D3 cells; cited from earlier work

What does the source list for `C1CNCCNCCNCCN1` [cyclen, reference compound]?
log K1^H ([1]; I = 0.15 M NaClO4): 10.66; log K2^H ([1]; I = 0.15 M NaClO4): 9.69; log K3^H ([1]; I = 0.15 M NaClO4): 1.41; pI ([1]; I = 0.15 M NaClO4): > 10.66

With `CCN(CC)Cc1cccc(CN(CC)CC)n1` [2,6-bis[(diethylamino)methyl]pyridine] as the compound, how does the “inhibition of CCA conversion to fluorescent hydroxy-CCA” value [2] read?
Its value is “failed to give any indication of the prevention of copper redox cycling”.

What does the source list for `c1cc2nc(c1)CNCCNCCNC2` [L1]?
DPPH^• radical scavenging activity [3]: lack of radical scavenging activity; log K1^H ([1]; I = 0.15 M NaCl, T = 298 K): 11.37; log K2^H ([1]; I = 0.15 M NaCl, T = 298 K): 8.22; log K3^H ([1]; I = 0.15 M NaCl, T = 298 K): 1.61; pI ([1]; I = 0.15 M NaCl, T = 298 K): >11.37

Which “DPPH^• radical scavenging response” value [4] does the source give for `Cc1cc(C(C)(C)C)c(O)c(C(C)(C)C)c1` [BHT, 2,6-Di-tert-butyl-4-methylphenol, reference compound] here?
Its value is “rapid decrease in the DPPH^• absorbance band”.

For `Oc1cc2nc(c1)CNCCNCCNC2` [L2], which “expression level of Nrf2” value [5] is on record?
The value was “significantly increase the expression level of Nrf2”.

And the “log K1^H” value ([1]; I = 0.15 M NaCl, T = 298 K)?
The value was 11.56.

And the “log K2^H” value ([1]; I = 0.15 M NaCl, T = 298 K)?
Its value is 9.05.

What about the “log K3^H” value ([1]; I = 0.15 M NaCl, T = 298 K) of the same compound?
The value was 5.45.

And the “log K4^H” value ([1]; I = 0.15 M NaCl, T = 298 K)?
The value was 1.68.

And the pI ([1]; I = 0.15 M NaCl, T = 298 K)?
The pI was 10.31.

What about the “reactivity with ABTS” value [6] of the same compound?
Its value is “little to no reactivity”.

What about the “cell viability after H2O2” value ([7]; HT-22, 1 μM pretreatment 24 h, mean ± SD, n = 6) of the same compound?
The value was 70.1 ± 9.8%.

And the “cell viability after H2O2” value ([7]; HT-22, 0.1, 10 and 100 μM pretreatment 24 h)?
Its value is “did not improve the cell viability”.

What about the “DPPH^• radical scavenging response” value [4] of the same compound?
The value was “strong response”.

And the Nrf2 pathway activation [8]?
The Nrf2 pathway activation was “could activate the Nrf2 pathway”.
